Results reported in ChEMBL document CHEMBL4359830, “Discovery and structure-activity relationship of novel diphenylthiazole derivatives as BTK inhibitor with potent activity against B cell lymphoma cell lines” (Eur J Med Chem, 2019).

How the values were obtained:
Ramos [1] = assay: Antiproliferative activity against human Ramos cells at 40 uM measured after 72 hrs by CCK-8 assay relative to control; type: functional; details: Homo sapiens, Ramos, 72 h
Outline: (§1)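 Ramos or Raji cells in RPMI-1640 with 10% FBS and 1% penicillin-streptomycin at 37 °C, 5% CO2. Seeded at 2000–3000 cells/well one day before compound addition. Exposure 72 h, then CCK-8 with absorbance at 450 nm. […] Single-point inhibition at 40 µM reported as mean ± standard deviation.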

Raji [2] = assay: Induction of apoptosis in human Raji cells assessed as necrotic cells at 1 uM measured after 15 mins by Annexin-V-APC staining-based flow cytometric analysis (reference value: 1.87 %); type: functional
Raji [3] = assay: Induction of apoptosis in human Raji cells assessed as early apoptotic cells at 3 uM measured after 15 mins by Annexin-V-APC staining-based flow cytometric analysis (reference value: 0.021 %); type: functional
Ramos [4] = assay: Cell cycle arrest in human Ramos cells assessed as accumulation at S phase at 5 uM measured after 48 hrs by propidium iodide/RNase staining based flow cytometric analysis (reference value: 56.35 %); type: functional
Ramos [5] = assay: Cell cycle arrest in human Ramos cells assessed as accumulation at G2/M phase at 5 uM measured after 48 hrs by propidium iodide/RNase staining based flow cytometric analysis (reference value: 5.98 %); type: functional
[6] = target: T1, Tyrosine-protein kinase BTK (Homo sapiens, UniProt Q06187); assay: Inhibition of BTK in anti-IgM-stimulated human Raji cells assessed as decrease in auto-phosphorylation at Y223 residue after 48 hrs by Western blot analysis; type: cell-based
T1 sequence (Q06187 whole entry): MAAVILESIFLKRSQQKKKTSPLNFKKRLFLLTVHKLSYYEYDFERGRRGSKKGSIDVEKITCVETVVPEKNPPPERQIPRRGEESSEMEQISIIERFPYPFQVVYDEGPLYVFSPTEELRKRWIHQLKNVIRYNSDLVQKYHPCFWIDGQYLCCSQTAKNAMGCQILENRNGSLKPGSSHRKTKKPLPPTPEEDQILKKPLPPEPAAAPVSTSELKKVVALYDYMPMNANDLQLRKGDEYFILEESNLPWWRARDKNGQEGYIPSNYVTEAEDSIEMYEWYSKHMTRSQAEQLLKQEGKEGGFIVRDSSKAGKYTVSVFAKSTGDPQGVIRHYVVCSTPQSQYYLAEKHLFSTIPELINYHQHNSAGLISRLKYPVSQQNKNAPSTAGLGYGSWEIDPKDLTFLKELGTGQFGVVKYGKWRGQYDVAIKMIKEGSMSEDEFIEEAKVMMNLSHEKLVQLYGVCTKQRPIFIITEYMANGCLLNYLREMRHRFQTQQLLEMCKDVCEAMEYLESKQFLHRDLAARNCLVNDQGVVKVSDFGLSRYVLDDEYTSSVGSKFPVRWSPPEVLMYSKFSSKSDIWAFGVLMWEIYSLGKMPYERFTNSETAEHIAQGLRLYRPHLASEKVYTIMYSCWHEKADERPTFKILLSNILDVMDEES
Outline: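 Cells were stimulated with anti-IgM and exposed to serial dilutions for 48 h. Lysis was in 2× Laemmli buffer with 2.5% β-mercaptoethanol at 4 °C for 15 min, then boiling for 5 min. Proteins were separated on 10% SDS-PAGE and moved to nitrocellulose. Blots were probed overnight (12–18 h, 4 °C) with phospho-BTK Tyr223, phospho-PLCγ2 Tyr1217 and β-actin antibodies (1:1000), then anti-rabbit HRP, with chemiluminescent detection.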

Ramos [7] = assay: Induction of apoptosis in human Ramos cells assessed as late apoptotic cells at 0.1 uM measured after 15 mins by Annexin-V-APC staining-based flow cytometric analysis (reference value: 1.85 %); type: functional
Ramos [8] = assay: Induction of apoptosis in human Ramos cells assessed as viable cells at 5 uM measured after 15 mins by Annexin-V-APC staining-based flow cytometric analysis (reference value: 96.5 %); type: functional; details: Homo sapiens, Ramos, 0.25 h; read-out: Activity
Ramos [9] = assay: Induction of apoptosis in human Ramos cells assessed as viable cells at 3 uM measured after 15 mins by Annexin-V-APC staining-based flow cytometric analysis (reference value: 96.5 %); type: functional; details: 0.25 h, read-out: Activity
Raji [10] = assay: Antiproliferative activity against human Raji cells at 40 uM measured after 72 hrs by CCK-8 assay relative to control; type: functional; details: Homo sapiens, Raji, 72 h; outline: as §1
Ramos [11] = assay: Cell cycle arrest in human Ramos cells assessed as accumulation at G2/M phase at 1 uM measured after 48 hrs by propidium iodide/RNase staining based flow cytometric analysis (reference value: 5.98 %); type: functional
[12] = target: T1, Tyrosine-protein kinase BTK; assay: Inhibition of human recombinant full length N-terminal His tagged BTK expressed in baculovirus infected Sf9 cells using poly (Glu,Tyr) 4:1 as substrate measured after 60 mins in presence of ATP by ADP-Glo kinase assay
Raji [13] = assay: Cell cycle arrest in human Raji cells assessed as accumulation at G0/G1 phase at 5 uM measured after 48 hrs by propidium iodide/RNase staining based flow cytometric analysis (reference value: 48.68 %); type: functional
Ramos [14] = assay: Antiproliferative activity against human Ramos cells measured after 72 hrs by CCK-8 assay; type: functional, cell-based; outline: as §1
Ramos [15] = assay: Induction of apoptosis in human Ramos cells assessed as necrotic cells at 0.1 uM measured after 15 mins by Annexin-V-APC staining-based flow cytometric analysis (reference value: 1.50 %); type: functional
Ramos [16] = assay: Cell cycle arrest in human Ramos cells assessed as accumulation at S phase at 1 uM measured after 48 hrs by propidium iodide/RNase staining based flow cytometric analysis (reference value: 56.35 %); type: functional
Raji [17] = assay: Cell cycle arrest in human Raji cells assessed as accumulation at S phase at 1 uM measured after 48 hrs by propidium iodide/RNase staining based flow cytometric analysis (reference value: 33.18 %); type: functional
Raji [18] = assay: Induction of apoptosis in human Raji cells assessed as viable cells at 1 uM measured after 15 mins by Annexin-V-APC staining-based flow cytometric analysis (reference value: 97.5 %); type: functional; details: 0.25 h, read-out: Activity
Raji [19] = assay: Induction of apoptosis in human Raji cells assessed as late apoptotic cells at 5 uM measured after 15 mins by Annexin-V-APC staining-based flow cytometric analysis (reference value: 0.57 %); type: functional
Raji [20] = assay: Induction of apoptosis in human Raji cells assessed as viable cells at 3 uM measured after 15 mins by Annexin-V-APC staining-based flow cytometric analysis (reference value: 97.5 %); type: functional; details: 0.25 h, read-out: Activity
Raji [21] = assay: Induction of apoptosis in human Raji cells assessed as early apoptotic cells at 0.1 uM measured after 15 mins by Annexin-V-APC staining-based flow cytometric analysis (reference value: 0.021 %); type: functional
Ramos [22] = assay: Cell cycle arrest in human Ramos cells assessed as accumulation at G2/M phase at 0.1 uM measured after 48 hrs by propidium iodide/RNase staining based flow cytometric analysis (reference value: 5.98 %); type: functional
Ramos [23] = assay: Induction of apoptosis in human Ramos cells assessed as necrotic cells at 3 uM measured after 15 mins by Annexin-V-APC staining-based flow cytometric analysis (reference value: 1.50 %); type: functional
Raji [24] = assay: Induction of apoptosis in human Raji cells assessed as necrotic cells at 5 uM measured after 15 mins by Annexin-V-APC staining-based flow cytometric analysis (reference value: 1.87 %); type: functional
Raji [25] = assay: Cell cycle arrest in human Raji cells assessed as accumulation at G2/M phase at 0.1 uM measured after 48 hrs by propidium iodide/RNase staining based flow cytometric analysis (reference value: 18.14 %); type: functional
Raji [26] = assay: Induction of apoptosis in human Raji cells assessed as late apoptotic cells at 0.1 uM measured after 15 mins by Annexin-V-APC staining-based flow cytometric analysis (reference value: 0.57 %); type: functional
Raji [27] = assay: Antiproliferative activity against human Raji cells measured after 72 hrs by CCK-8 assay; type: functional, cell-based; outline: as §1

`CN1CCN(c2ccc(Nc3nc(-c4cccc(NC(=O)c5ccc(F)c(Cl)c5)c4)sc3C(N)=O)cc2)CC1` was tested, and the inhibition at 40 µM (Ramos [1]) was 97.5%, the Activity (Raji [2]) was 1.88% and the Activity (Raji [3]) was 0%. The Activity (Ramos [4]) was 14.14%, the Activity (Ramos [5]) was 2.17% and the inhibition [6] was “Dose-dependent effect”. It also gave an Activity (Ramos [7]) of 1.88%, a viability at 5 µM (Ramos [8]) of 1.55% and a viability at 3 µM (Ramos [9]) of 87.3%. It also gave an inhibition at 40 µM (Raji [10]) of 94.4%, an Activity (Ramos [11]) of 11.39% and an IC50 [12] of 90 nM. It also gave an Activity (Raji [13]) of 82.55%, an IC50 (Ramos [14]) of 4.83 µM and an Activity (Ramos [15]) of 1.61%. For the same compound, the Activity (Ramos [16]) was 33.13%, the Activity (Raji [17]) was 21.47% and the viability at 1 µM (Raji [18]) was 97.6%. It also gave an Activity (Raji [19]) of 67.7%, a viability at 3 µM (Raji [20]) of 95.6% and an Activity (Raji [21]) of 0.01%. For the same compound, the Activity (Ramos [22]) was 8.33%, the Activity (Ramos [23]) was 6.17% and the Activity (Raji [24]) was 32%. It also gave an Activity (Raji [25]) of 19.33%, an Activity (Raji [26]) of 0.44% and an IC50 (Raji [27]) of 6.23 µM.
